Results: ChEMBL document CHEMBL2034971, “Appraisal of GABA and PABA as linker: design and synthesis of novel benzamide based histone deacetylase inhibitors” (Eur J Med Chem, 2012)

Legend:
U-251 = test: Growth inhibition of human U251 cells after 2 days by MTT assay; assay type: functional; conditions: U-251, 48 h
HCT-116 = test: Growth inhibition of human HCT116 cells after 2 days by MTT assay; assay type: functional; conditions: HCT-116, 48 h; for CC50: read-out: LC50 (the source's name)
[1] = Antitumor activity against mouse EAC cells allografted in Swiss albino mouse assessed as decrease in tumor weight at 0.2 mmol/kg, ip administered from day 1 to day 7 every 24 hrs; assay type: functional; conditions: Ehrlich
Method in brief: (§1)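 EAC cells kept by intraperitoneal passage in Swiss albino mice (18-20 g, 10 weeks) every 10 days; 9-day-old cells in isotonic saline adjusted to 10×10^6 cells/mL, 0.1 mL per 10 g injected ip on day 0. Seven daily ip doses in PBS pH 7.2 (0.1 mL/10 g), days 1-7; vehicle control. Day 8 sacrifice after 6 h fast.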

Histone deacetylase 1 = Histone deacetylase 1 (Homo sapiens, UniProt Q13547); test: Inhibition of HDAC1 using Fluor de Lys as substrate by fluorescence analysis
Histone deacetylase 1, sequence (Q13547 whole entry): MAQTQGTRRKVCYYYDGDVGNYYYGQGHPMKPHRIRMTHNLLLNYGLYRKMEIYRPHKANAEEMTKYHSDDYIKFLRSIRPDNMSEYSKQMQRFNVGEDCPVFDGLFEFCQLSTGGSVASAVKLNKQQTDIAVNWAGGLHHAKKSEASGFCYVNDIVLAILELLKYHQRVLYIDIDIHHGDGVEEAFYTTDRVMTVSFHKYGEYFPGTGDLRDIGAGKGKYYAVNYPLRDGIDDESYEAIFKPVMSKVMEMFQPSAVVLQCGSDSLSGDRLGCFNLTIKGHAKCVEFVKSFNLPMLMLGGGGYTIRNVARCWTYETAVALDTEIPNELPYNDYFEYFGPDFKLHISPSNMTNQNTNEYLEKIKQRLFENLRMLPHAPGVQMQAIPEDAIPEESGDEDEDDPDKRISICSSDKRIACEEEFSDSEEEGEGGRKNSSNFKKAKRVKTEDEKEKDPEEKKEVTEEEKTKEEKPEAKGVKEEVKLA

[2] = Antitumor activity against mouse EAC cells allografted in Swiss albino mouse assessed as decrease in tumor cell at 0.2 mmol/kg, ip administered from day 1 to day 7 every 24 hrs; assay type: functional; conditions: Ehrlich; method in brief: as §1
[3] = Antitumor activity against mouse EAC cells allografted in Swiss albino mouse assessed as decrease in tumor cell at 1 mg/kg, ip administered from day 1 to day 7 every 24 hrs; assay type: functional; conditions: Ehrlich, route intraperitoneal; method in brief: as §1
[4] = Antitumor activity against mouse EAC cells allografted in Swiss albino mouse assessed as decrease in tumor weight at 1 mg/kg, ip administered from day 1 to day 7 every 24 hrs; assay type: functional; conditions: Ehrlich, route intraperitoneal; method in brief: as §1

Structure (SMILES) | GI50 (U-251) [µM] | LC50 (concentration killing 50% of cells) (U-251) [µM] | TGI (U-251) [µM] | GI50 (HCT-116) [µM] | TGI (HCT-116) [µM] | CC50 (HCT-116) [µM] | inhibition in vivo at 200 µmol/kg [1] [%] | IC50 (Histone deacetylase 1) [µM] | inhibition in vivo at 200 µmol/kg [2] [%] | inhibition in vivo at 1 mg/kg [3] [%] | inhibition in vivo at 1 mg/kg [4] [%]
Nc1ccccc1NC(=O)CCCNCC(=O)Nc1ccc([N+](=O)[O-])cc1 | 9.4 | > 100 | 66 | 0.6 | 8.5 | > 100 | 78.5 | 0.9 | 76.5 |  | 
Nc1ccccc1NC(=O)c1ccc(NCC(=O)Nc2cccc(Cl)c2)cc1 | 15.4 | > 100 | 88 | 11.5 | > 100 | > 100 | 68.4 | 2.5 | 51.7 |  | 
Cc1ccc(NC(=O)CNc2ccc(C(=O)Nc3ccccc3N)cc2)cc1 | 84 | > 100 | > 100 | 12.6 | > 100 | > 100 | 43.3 | 4.5 | 25.2 |  | 
CO[C@@]12[C@H](COC(N)=O)C3=C(C(=O)C(C)=C(N)C3=O)N1C[C@@H]1N[C@@H]12 [MITOMYCIN] |  |  |  |  |  |  |  |  |  | 100 | 100
Nc1ccccc1NC(=O)CCCNCC(=O)Nc1ccc(Br)cc1 | 10.4 | > 100 | 80 | 7.7 | 55.5 | > 100 | 73.8 | 1.7 | 68.7 |  | 
Nc1ccccc1NC(=O)CCCNCC(=O)Nc1cc(Cl)ccc1Cl | 44 | > 100 | > 100 | 31 | 78 | > 100 | 50 | 8.9 | 50.9 |  | 
Nc1ccccc1NC(=O)CCCNCC(=O)Nc1ccccc1 | > 100 | > 100 | > 100 | 70.4 | > 100 | > 100 | 25 | 9.2 | 19.1 |  | 
Nc1ccccc1NC(=O)c1ccc(NCC(=O)Nc2ccccc2Cl)cc1 | 24.2 | > 100 | > 100 | 9.5 | > 100 | > 100 | 43.3 | 2.9 | 31.4 |  | 
Nc1ccccc1NC(=O)c1ccc(NCC(=O)Nc2ccc(Br)cc2)cc1 | 10.8 | > 100 | 45 | 6.8 | 47.5 | > 100 | 76.3 | 1.6 | 73.5 |  | 
Nc1ccccc1NC(=O)c1ccc(NCC(=O)Nc2cccc([N+](=O)[O-])c2)cc1 | 13.5 | > 100 | 52 | 1.1 | 9 | > 100 | 67.6 | 1.4 | 40.4 |  | 
COc1ccc(NC(=O)CNCCCC(=O)Nc2ccccc2N)cc1 | 34 | > 100 | > 100 | 8.6 | 44 | > 100 | 63.8 | 3.6 | 63.3 |  | 
Nc1ccccc1NC(=O)c1ccc(NCC(=O)Nc2ccc([N+](=O)[O-])cc2)cc1 | 8.2 | > 100 | 42.5 | 0.6 | 6.5 | > 100 | 83.3 | 0.7 | 77.5 |  | 
